Most compounds without a hit are left out; they make up all but 3.1% or so of the library.
OX1R antag-1 = blocks the human orexin 1 receptor; 330,000 compounds, 1.8% hits; OX1R-expressing cells, FRET antagonist read-out; inhibition, % at 6.6 µM; O43613; in the data active = inhibition mostly above about 38%, no sharp cut-off; inactive = mostly below about 40%
GalR3 antag = blocks the human galanin receptor 3. O60755. HEK293 GalR3-CNG cAMP membrane potential fluorescence; galR3 body fused to GalR1 C-terminus. inhibition, % at 3 µM. 360,000 compounds, 0.44% hits;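 active = inhibition above the screen-wide average plus 3 SD, cut at about 13% in these data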;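 note: forskolin and galanin both at EC90 stimulate the cells; cAMP rise reported by CNG channel membrane potential dye signal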
Target sequence (O60755 1-299 limits assumed): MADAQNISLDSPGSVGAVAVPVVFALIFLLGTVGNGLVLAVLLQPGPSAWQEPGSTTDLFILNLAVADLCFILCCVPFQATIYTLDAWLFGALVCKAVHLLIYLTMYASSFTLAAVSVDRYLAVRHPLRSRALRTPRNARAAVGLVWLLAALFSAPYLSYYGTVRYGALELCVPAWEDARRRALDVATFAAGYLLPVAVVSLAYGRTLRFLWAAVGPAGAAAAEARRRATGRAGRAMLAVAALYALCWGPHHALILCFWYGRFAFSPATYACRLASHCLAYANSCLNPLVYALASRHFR
OX1R antag-2 = human HCRTR1 antagonism | O43613 | CHO/OX1R cells, Fluo-8 calcium fluorescence, orexin A | inhibition, % at 5 µM | 330,000 compounds, 0.43% hits;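 active = inhibition above its plate's threshold, mean inhibition of all tested compounds on the plate plus 3 SD, cut at about 37% in these data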
GPR7 antag = antagonists of human GPR7 (neuropeptides B/W receptor 1). 290,000 compounds, 1.1% hits. inhibition, % at 4.4 µM. GPR7-expressing cells, fluorescence antagonist assay. AID 1861; in the data active = inhibition above about 16%, passing the limit was not always enough;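 note: cells stimulated with the agonist NPW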
Target sequence (P48145 whole entry, looked up): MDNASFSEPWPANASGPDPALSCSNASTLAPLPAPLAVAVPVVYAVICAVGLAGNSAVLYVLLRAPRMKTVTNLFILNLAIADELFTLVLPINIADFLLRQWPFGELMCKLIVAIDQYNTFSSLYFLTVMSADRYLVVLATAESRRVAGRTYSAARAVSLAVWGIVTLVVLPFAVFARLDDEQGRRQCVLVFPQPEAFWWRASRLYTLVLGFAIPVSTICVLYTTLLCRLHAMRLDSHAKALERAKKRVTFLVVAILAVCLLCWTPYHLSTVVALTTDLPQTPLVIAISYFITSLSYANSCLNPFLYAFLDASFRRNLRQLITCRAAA
CHO parental Ca = counter-screen: ATP calcium response change in parental CHO cells; parental CHO-K1, ATP-induced calcium, Fluo-8 fluorescence; inhibition, % at 5.6 µM; 330,000 compounds, 0.63% hits;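 active = inhibition above that plate's mean sample inhibition plus 3 SD, cut at about 26% in these data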
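Material: parental CHO cells / Compound: single nominal dose of 5.6 µM per compound / Signal: Fluo-8 fluorescence / Replicates: singlicate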
Numbers stand for hits; i = inactive; nt = no result given.

SMILES	OX1R antag-1	GalR3 antag	OX1R antag-2	GPR7 antag	CHO parental Ca
COc1cc2c(C(=O)N3CCOCC3)c(CSc3ccccc3)n(C)c2cc1Br	56	i	i	i	i
C[C@]1(C2CCCC2)Cc2cc(OCC(=O)O)c(Cl)c(Cl)c2C1=O	i	i	i	nt	i
O=C(N/N=C/c1c[nH]c2ccccc12)c1ccc(Br)cc1	i	i	i	i	i
CCc1ccc(C2NC(=O)c3ccccc3O2)cc1 (stereo not drawn)	i	i	i	i	i
CC(NC(=O)COc1ncnc2cc([N+](=O)[O-])ccc12)c1ccccc1 (stereo not drawn)	64	i	i	i	i
CC1Cc2ccccc2N1C(=O)COC(=O)c1ccco1 (stereo not drawn)	nt	i	nt	nt	nt
CCc1ccccc1N(C1=NCCCS1)S(=O)(=O)c1ccc(C(C)(C)C)cc1	51	i	i	i	i
CN1CCCCC(NC(=O)c2ccccc2)C1=O (stereo not drawn)	nt	i	nt	nt	nt
O=C(COc1ccc([N+](=O)[O-])cc1)Nc1ccc2c(c1)CCC2	i	i	i	nt	i
CCOC(=O)Cc1ccc(Nc2nc(NCc3ccccc3)nc3ccsc23)cc1	nt	i	nt	nt	nt
CCOC(=O)c1ccc(NC(=O)CN2CCc3ccccc3C2)cc1	i	i	i	i	i
O=C(COc1ccccc1F)OCC(=O)c1ccc([N+](=O)[O-])cc1	31	i	i	nt	i
COc1cc(/C=C/C(=O)O)cc(S(=O)(=O)Nc2cc(S(=O)(=O)N3CCCCC3)ccc2Cl)c1OC	nt	i	nt	nt	nt
Cc1ccc(S(=O)(=O)N2CCCC2)cc1[N+](=O)[O-]	i	i	i	i	i
Cc1cccc2cc(CN(Cc3cccnc3)C(=S)NCCCN(C)C)c(=O)[nH]c12	i	i	i	i	i
CCOC(=O)/C(C#N)=C/c1c[nH]c2ccccc12	51	i	i	i	i
O=C1C(=O)c2ccccc2C(O)=C1c1ccccc1F	46	i	i	i	i
Cn1ncc(Cl)c1C(=O)Nc1sc2c(c1C(N)=O)CCC2	76	i	i	i	i
COc1ccc(Cl)cc1NC(=O)CN(C)C(=O)c1sccc1-c1ccccc1	39	i	i	nt	i
COc1ccc(C)cc1NC(=O)CNc1ccccc1CN(C)C1CCCCC1	i	i	i	i	i
COC(=O)[C@]12C[C@H](CC(=O)NCCc3ccccc3OC)C(=O)N(Cc3ccccc3)C1=C[C@H](C(C)(C)C)O[C@@H]2C	nt	i	nt	nt	nt
O=C(COC(=O)c1cnccn1)c1ccc([N+](=O)[O-])cc1	44	i	i	i	i
O=C1c2cccc3c([N+](=O)[O-])ccc(c23)C(=O)N1Cc1cccnc1	nt	30	nt	24	nt
CC(C)CN(C(=O)COC(=O)c1c2c(nc3ccccc13)CCC2)c1c(N)n(Cc2ccccc2)c(=O)[nH]c1=O	i	i	i	i	i
CCOC(OCC)c1cn(Cc2ccc(C(=O)c3ccccc3)cc2)nn1	i	i	i	i	44.2
SMILES	OX1R antag-1	GalR3 antag	OX1R antag-2	GPR7 antag	CHO parental Ca
Fc1cccc(Cl)c1CN1CCN(c2ncc(Cc3ccccc3)cn2)CC1	nt	i	nt	nt	nt
Cc1noc(C)c1S(=O)(=O)N(C)C[C@@H]1OCc2cn(nn2)CCCC(=O)N([C@H](C)CO)C[C@H]1C	nt	i	nt	nt	nt
COc1ccc(N2C(=O)c3n[nH]c(C)c3C2c2ccc(F)cc2)cc1 (stereo not drawn)	nt	i	nt	nt	nt
N#CC(C#N)=NNc1ccc([N+](=O)[O-])cc1	72	i	i	i	i
COc1c(C)cc(C(=O)C2CCCN(C(=O)c3ccoc3)C2)cc1C (stereo not drawn)	51	i	i	i	i
CCC(C)(C)n1nnnc1C(c1ccc(OC)c(OC)c1)N1CCN(c2cccc(OC)c2)CC1 (stereo not drawn)	i	i	i	i	i
O=C(c1ccccc1)C12COc3ccccc3C1ON=C2c1ccccc1 (stereo not drawn)	nt	i	nt	nt	nt
CC(C)(C)C(=O)NC(=S)NNC(=O)c1ccc(-c2ccccc2)cc1	i	nt	103	103	100
Cc1cc(C(=O)CSc2nc3ccccc3o2)c(C)n1CC1CCCO1 (stereo not drawn)	i	i	39	i	i
CC1CN(C2=NC(=O)/C(=C/c3ccncc3)S2)CC(C)O1 (stereo not drawn)	34.1	i	i	i	i
Cc1cc(-c2ccc(C)c(S(=O)(=O)NCCCN3CCN(c4ccccc4F)CC3)c2)on1	i	i	67	i	61
O=C(Nc1ccc(F)cc1)Nc1cc(OCC(F)(F)F)cc(OCC(F)(F)F)c1	i	i	i	i	40
COCOCCn1cc(CN2CCS(=O)(=O)N(Cc3ccc(-c4ccc(OC)cc4)cc3)C(C)C2=O)nn1 (stereo not drawn)	nt	i	nt	nt	nt
CC1CCN(C(=O)COC(=O)c2ccc(Br)o2)CC1	i	i	i	i	i
COCCCNC(=O)/C(C#N)=C/c1c(N2CCN(C)CC2)nc2ccccn2c1=O	46.7	i	i	i	i
CC[C@H](NC(=O)[C@@H](Cc1ccccc1)NC(=O)[C@H]1O[C@@H](n2ccc(=O)[nH]c2=O)[C@H](O)[C@@H]1O)c1ccccc1	nt	i	nt	nt	nt
COC1OC(COCc2ccccc2)C2OC(C)(C)OC2C1O (stereo not drawn)	nt	i	nt	nt	nt
Nc1nc(-c2ccccc2)nc2sc3c(c12)CCCC3	68	i	i	i	i
COc1ccc2ccccc2c1C(O)c1nccn1C (stereo not drawn)	64	i	i	i	i
O=C(NCC1CCCN(C(=O)CN2CCCCC2)C1)c1ccccc1Cl (stereo not drawn)	i	i	i	i	i
C[C@@H]1CN([C@H](C)CO)C(=O)c2cc(Br)cnc2O[C@H]1CN(C)C(=O)Nc1ccccc1F	nt	i	nt	nt	nt
CCC(CC)NC(=O)CON=C1c2ccccc2-c2ccccc21	51	i	i	i	i
COCCNC(=O)C1(C)CCCN(C(=O)c2ccccc2C(F)(F)F)C1 (stereo not drawn)	nt	i	nt	nt	nt
CC1CCN(C(=O)COC(=O)c2ccc([N+](=O)[O-])o2)CC1	42	i	i	nt	i
COc1ccc(/C=C2/SC(=O)N(NS(=O)(=O)c3ccccc3)C2=S)cc1OC	42.8	i	i	i	i
SMILES	OX1R antag-1	GalR3 antag	OX1R antag-2	GPR7 antag	CHO parental Ca
O=C(Nc1ccc(F)c(Cl)c1)Nc1csc2ccccc12	67	i	50	i	40
CC(C)CCC(C(=O)NC(C)c1ccccc1)C(=O)NC(C)c1ccccc1 (stereo not drawn)	42.8	i	i	i	i
CN1Cc2c(N3CCOCC3)nc3sc(C(=O)c4ccc(Br)cc4)c(N)c3c2CC1(C)C	i	i	i	44	35
COc1ccc(N(C)S(=O)(=O)c2cccc(C(=O)OCC(=O)NCc3ccccc3OC)c2)cc1	i	i	i	19	i
COc1cccc([C@@H]2CC=C(C(=O)O)[C@H](c3cccc(Cl)c3)N2S(=O)(=O)c2ccc(C)cc2)c1	68.6	i	i	nt	i
O=C(CCCCCN1C(=O)c2cccc3cccc(c23)C1=O)NCCO	52	i	i	i	i
O=C(c1ccco1)n1nc(-c2ccco2)nc1SCc1ccccc1	i	i	i	i	i
O=C(Nc1ncc([N+](=O)[O-])s1)c1cccs1	74.9	i	i	i	i
